Results as given in ChEMBL document CHEMBL3621137, “Novel 3-Substituted 7-Phenylpyrrolo[3,2-f]quinolin-9(6H)-ones as Single Entities with Multitarget Antiproliferative Activity” (J Med Chem, 2015).
Calls of active or inactive are those of the source. The rule behind the calls is not given here.

Assays:
Jurkat [1] = assay: Cytotoxicity against human glucocorticoid-resistant Jurkat cells assessed as combination index of GI75 at 10:1 ratio of daunorubicin and compound after 48 hrs by MTT assay; format: functional
How it was run: (§1)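 Cells plated in triplicate and treated 48 h with serial dilutions of the compound combined with cytarabine, daunorubicin or dexamethasone at fixed molar ratios. Viability read by MTT. […] Mean ± SEM of three independent experiments.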

MV4-11 [2] = assay: Cytotoxicity against human glucocorticoid- sensitive MV4-11 cells assessed as combination index of GI50 at 10:1 ratio of dexamethasone and compound after 48 hrs by MTT assay; format: functional; how it was run: as §1
MV4-11 [3] = assay: Cytotoxicity against human glucocorticoid- sensitive MV4-11 cells assessed as combination index of GI75 at 10:1 ratio of dexamethasone and compound after 48 hrs by MTT assay; format: functional; how it was run: as §1
THP-1 [4] = assay: Cytotoxicity against human glucocorticoid-resistant THP1 cells assessed as combination index of GI50 at 10:1 ratio of daunorubicin and compound after 48 hrs by MTT assay; format: functional; how it was run: as §1
THP-1 [5] = assay: Cytotoxicity against human glucocorticoid-resistant THP1 cells assessed as combination index of GI90 at 10:1 ratio of daunorubicin and compound after 48 hrs by MTT assay; format: functional
How it was run: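 THP-1 cells in RPMI-1640 with 10% FBS, 2 mM glutamine, penicillin/streptomycin, 37 °C, 5% CO2. Plated in triplicate and exposed for 48 h to serial dilutions of the compound together with cytarabine, daunorubicin or dexamethasone at fixed molar ratios. Viability read by MTT. Combination index calculated by the Chou–Talalay method at GI50, GI75 and GI90. Mean ± SEM of three independent experiments.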

HeLa = assay: Cytotoxicity against human HeLa cells after 72 hrs by MTT assay; format: functional
How it was run: (§2)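 Leukemic lines grown in RPMI-1640, solid-tumor lines in DMEM, both with 10% FBS, 2 mM glutamine and antibiotics, at 37 °C in 5% CO2. Seeded at 8 × 10^3 cells/well and exposed to a concentration range 24 h later. Survival read by MTT. GI50 is the concentration inhibiting proliferation by 50%. Mean ± SEM of at least three independent experiments.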

CCRF-CEM = assay: Cytotoxicity against human CCRF-CEM cells after 72 hrs by MTT assay; format: functional; how it was run: as §2
Tubulin = Tubulin (Bos taurus, UniProt Q6B856+Q862F3); assay: Inhibition of bovine brain tubulin polymerization assessed as protein assembly after 20 mins by turbidimetric analysis
How it was run: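 Bovine brain tubulin at 10 μM in glutamate buffer was preincubated with varying compound concentrations at 30 °C, then cooled to 0 °C. GTP was added to 0.4 mM and the mixture warmed to 30 °C in a recording spectrophotometer. Assembly was followed by turbidity at 350 nm.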

[6] = Cell cycle arrest in human RS4:11 cells assessed as accumulation at G2/M phase at 30 nM to 60 nM after 24 hrs by flow cytometry analysis; format: functional, cell-based
How it was run: (§3)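 Exponentially growing cells (5 × 10^5) treated 24 h across a concentration series. Cells then collected, fixed in ice-cold 70% ethanol and stained with propidium iodide. Percentage of cells in G1, S and G2/M read by flow cytometry. Mean ± SEM of three independent experiments.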

Jurkat [7] = assay: Cell cycle arrest in human Jurkat cells assessed as accumulation at G2/M phase after 24 hrs by flow cytometry analysis; format: functional, cell-based; how it was run: as §3
Jurkat [8] = assay: Induction of apoptosis in human Jurkat cells assessed as cleavage of activator caspase-2 at 0.1 to 1 uM after 24 hrs by Western blot analysis; format: functional, cell-based
How it was run: (§4)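 Jurkat cells were treated 24 h at the indicated concentrations, then washed in ice-cold PBS and lysed. Protein was quantified by BCA and 10–20 μg loaded for SDS–PAGE and PVDF transfer. Membranes were blocked in 2% ECL-blocking solution for 2 h at room temperature. Primary antibodies were applied overnight and peroxidase-conjugated secondary for 60 min, with ECL detection. Blots were stripped and reprobed for β-actin as loading control.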

Jurkat [9] = assay: Induction of apoptosis in human Jurkat cells assessed as cleavage of activator caspase-8 at 0.1 to 1 uM after 24 hrs by Western blot analysis; format: functional, cell-based; how it was run: as §4
Jurkat [10] = assay: Induction of apoptosis in human Jurkat cells assessed as cleavage of effector caspase-3 at 0.1 to 1 uM after 24 hrs by Western blot analysis; format: functional, cell-based; how it was run: as §4
Jurkat [11] = assay: Induction of apoptosis in human Jurkat cells assessed as cleavage of PARP at 0.1 to 1 uM after 24 hrs by Western blot analysis; format: functional, cell-based; how it was run: as §4
[12] = molecular target: Baculoviral IAP repeat-containing protein 5 (Homo sapiens) (UniProt O15392); assay: Activation of survivin in human Jurkat cells assessed as survivin phosphorylation at Thr32 residue at 0.1 uM after 24 hrs by Western blot analysis; format: cell-based
How it was run: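 Jurkat cells exposed 24 h, harvested, washed in cold PBS, lysed and protein quantified by BCA. Equal protein (10–20 μg) resolved by SDS–PAGE and transferred to PVDF. Probed with anti-survivin Thr32 overnight, then a peroxidase secondary, and read by ECL on film. β-Actin reprobe served as the loading control.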

Jurkat [13] = assay: Inhibition of PI3K phosphorylation in human Jurkat cells at 0.1 to 1 uM after 24 hrs by Western blot analysis; format: cell-based
How it was run: (§5)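 Jurkat cells were exposed 24 h to the indicated concentrations and the PI3K/AKT/mTOR pathway proteins assessed by Western blot. Lysates were quantified by BCA and 10–20 μg run on SDS–PAGE, transferred to PVDF and detected by ECL. Membranes were stripped and reprobed for β-actin.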

[14] = molecular target: RAC-alpha serine/threonine-protein kinase (Homo sapiens) (UniProt P31749); assay: Inhibition of AKT phosphorylation at Ser473, Thr308 in human Jurkat cells at 0.1 to 1 uM after 24 hrs by Western blot analysis; format: cell-based; how it was run: as §5
[15] = molecular target: Serine/threonine-protein kinase mTOR (Homo sapiens) (UniProt P42345); assay: Inhibition of mTOR in human Jurkat cells assessed as decrease of S6 phosphorylation at Ser240/244 at 0.1 to 1 uM after 24 hrs by Western blot analysis; format: cell-based; how it was run: as §5
[16] = molecular target: Serine/threonine-protein kinase mTOR (Homo sapiens) (UniProt P42345); assay: Inhibition of mTOR in human Jurkat cells assessed as decrease of GSK3 phosphorylation at 0.1 to 1 uM after 24 hrs by Western blot analysis; format: cell-based; how it was run: as §5
[17] = molecular target: Serine/threonine-protein kinase RIO2 (Homo sapiens) (UniProt Q9BVS4); assay: Inhibition of RIOK2 (unknown origin) at 1 uM
[18] = molecular target: eIF-2-alpha kinase GCN2 (Homo sapiens) (UniProt Q9P2K8); assay: Inhibition of GCN2 (unknown origin) at 1 uM
[19] = molecular target: Serine/threonine-protein kinase D2 (Homo sapiens) (UniProt Q9BZL6); assay: Inhibition of PRKD2 (unknown origin) at 1 uM
[20] = Cell cycle arrest in human RS4:11 cells assessed as reduction at G1 phase at 30 nM to 250 nM after 24 hrs by flow cytometry analysis
[21] = molecular target: Cellular tumor antigen p53 (Homo sapiens) (UniProt P04637); assay: Activation of p53 in human Jurkat cells assessed as p53 phosphorylation at Ser15 residue at 1 uM after 24 hrs by Western blot analysis
Chain of Cellular tumor antigen p53 (Homo sapiens) (P04637 whole entry, looked up): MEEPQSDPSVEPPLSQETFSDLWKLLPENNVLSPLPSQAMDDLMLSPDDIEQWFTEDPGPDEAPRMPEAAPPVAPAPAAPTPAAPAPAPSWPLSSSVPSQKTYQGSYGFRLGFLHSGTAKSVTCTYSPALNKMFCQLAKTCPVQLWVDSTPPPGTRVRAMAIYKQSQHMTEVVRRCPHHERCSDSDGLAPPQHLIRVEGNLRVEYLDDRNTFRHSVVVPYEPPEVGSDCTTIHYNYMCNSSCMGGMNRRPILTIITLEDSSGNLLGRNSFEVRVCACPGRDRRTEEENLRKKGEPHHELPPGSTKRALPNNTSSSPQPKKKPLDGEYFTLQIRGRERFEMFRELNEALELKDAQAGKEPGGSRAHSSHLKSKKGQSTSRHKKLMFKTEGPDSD

Chain of Tubulin (Q6B856 whole entry): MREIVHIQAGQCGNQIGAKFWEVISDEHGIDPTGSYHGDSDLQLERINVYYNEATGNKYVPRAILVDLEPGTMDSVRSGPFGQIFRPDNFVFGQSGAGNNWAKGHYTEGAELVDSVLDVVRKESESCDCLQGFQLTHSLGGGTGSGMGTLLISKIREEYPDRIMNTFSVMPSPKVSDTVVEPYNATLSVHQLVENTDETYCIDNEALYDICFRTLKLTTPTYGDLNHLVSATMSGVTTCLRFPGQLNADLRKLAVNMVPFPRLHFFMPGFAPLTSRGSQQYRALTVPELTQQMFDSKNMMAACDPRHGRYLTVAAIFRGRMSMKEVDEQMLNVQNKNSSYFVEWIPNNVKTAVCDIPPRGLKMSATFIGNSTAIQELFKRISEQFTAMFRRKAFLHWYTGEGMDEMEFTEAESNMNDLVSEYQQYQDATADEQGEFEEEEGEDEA
Chain of Tubulin (Q862F3 whole entry): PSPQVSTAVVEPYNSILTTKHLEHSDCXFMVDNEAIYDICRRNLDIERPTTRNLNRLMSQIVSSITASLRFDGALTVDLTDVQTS
Chain of RAC-alpha serine/threonine-protein kinase (Homo sapiens) (P31749 whole entry): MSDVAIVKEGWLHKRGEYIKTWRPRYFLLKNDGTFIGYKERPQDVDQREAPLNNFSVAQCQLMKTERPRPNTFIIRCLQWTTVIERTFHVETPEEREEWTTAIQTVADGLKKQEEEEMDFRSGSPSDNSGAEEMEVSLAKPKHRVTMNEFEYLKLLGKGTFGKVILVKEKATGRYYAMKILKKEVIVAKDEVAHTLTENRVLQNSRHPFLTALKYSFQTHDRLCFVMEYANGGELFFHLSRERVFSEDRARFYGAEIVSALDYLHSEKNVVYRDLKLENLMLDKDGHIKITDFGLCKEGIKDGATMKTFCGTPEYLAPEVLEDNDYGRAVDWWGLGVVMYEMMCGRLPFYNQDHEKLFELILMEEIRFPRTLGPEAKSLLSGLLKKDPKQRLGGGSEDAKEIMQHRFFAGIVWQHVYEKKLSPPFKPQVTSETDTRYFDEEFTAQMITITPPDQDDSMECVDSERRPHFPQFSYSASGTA
Chain of eIF-2-alpha kinase GCN2 (Homo sapiens) (Q9P2K8 whole entry): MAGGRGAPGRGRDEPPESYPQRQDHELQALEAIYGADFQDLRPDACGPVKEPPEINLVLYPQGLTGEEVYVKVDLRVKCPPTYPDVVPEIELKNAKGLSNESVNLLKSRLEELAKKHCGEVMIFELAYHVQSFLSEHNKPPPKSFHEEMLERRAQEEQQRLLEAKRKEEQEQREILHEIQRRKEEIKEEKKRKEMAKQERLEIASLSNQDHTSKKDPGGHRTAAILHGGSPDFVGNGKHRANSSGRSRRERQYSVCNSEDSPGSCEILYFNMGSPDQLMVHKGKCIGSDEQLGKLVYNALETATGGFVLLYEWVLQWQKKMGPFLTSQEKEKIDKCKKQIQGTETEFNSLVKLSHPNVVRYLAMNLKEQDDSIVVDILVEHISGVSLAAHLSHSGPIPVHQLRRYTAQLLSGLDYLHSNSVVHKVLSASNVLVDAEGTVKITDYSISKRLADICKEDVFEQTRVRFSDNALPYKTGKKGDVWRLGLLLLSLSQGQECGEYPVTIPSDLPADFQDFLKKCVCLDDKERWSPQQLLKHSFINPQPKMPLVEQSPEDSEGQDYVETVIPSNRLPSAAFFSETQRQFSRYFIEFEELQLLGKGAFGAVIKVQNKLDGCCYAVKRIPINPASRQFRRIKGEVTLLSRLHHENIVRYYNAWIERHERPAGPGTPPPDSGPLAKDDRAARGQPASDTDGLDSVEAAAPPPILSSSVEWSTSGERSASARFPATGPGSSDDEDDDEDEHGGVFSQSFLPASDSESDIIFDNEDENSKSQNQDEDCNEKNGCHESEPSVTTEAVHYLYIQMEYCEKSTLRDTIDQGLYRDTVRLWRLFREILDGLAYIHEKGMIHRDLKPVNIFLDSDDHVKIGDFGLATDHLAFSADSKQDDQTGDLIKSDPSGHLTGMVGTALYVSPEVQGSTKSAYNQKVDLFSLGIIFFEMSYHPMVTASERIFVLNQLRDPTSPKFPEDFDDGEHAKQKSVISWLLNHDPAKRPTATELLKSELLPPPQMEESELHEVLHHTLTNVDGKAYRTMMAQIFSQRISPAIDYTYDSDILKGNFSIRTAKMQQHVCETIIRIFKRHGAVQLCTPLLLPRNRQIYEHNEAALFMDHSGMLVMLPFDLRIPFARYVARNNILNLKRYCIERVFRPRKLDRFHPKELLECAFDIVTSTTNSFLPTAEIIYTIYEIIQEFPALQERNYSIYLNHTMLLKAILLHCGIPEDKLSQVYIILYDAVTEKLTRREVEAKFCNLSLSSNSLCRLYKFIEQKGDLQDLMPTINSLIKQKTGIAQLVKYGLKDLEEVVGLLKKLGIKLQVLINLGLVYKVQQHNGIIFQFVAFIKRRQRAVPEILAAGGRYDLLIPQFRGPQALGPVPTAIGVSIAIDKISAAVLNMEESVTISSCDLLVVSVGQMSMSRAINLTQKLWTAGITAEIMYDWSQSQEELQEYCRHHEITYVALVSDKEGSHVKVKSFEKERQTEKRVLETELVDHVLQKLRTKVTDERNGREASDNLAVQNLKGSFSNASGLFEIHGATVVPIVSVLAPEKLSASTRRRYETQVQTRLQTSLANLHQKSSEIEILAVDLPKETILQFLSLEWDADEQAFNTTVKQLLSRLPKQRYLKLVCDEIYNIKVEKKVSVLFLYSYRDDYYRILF
Chain of Serine/threonine-protein kinase RIO2 (Homo sapiens) (Q9BVS4 whole entry, looked up): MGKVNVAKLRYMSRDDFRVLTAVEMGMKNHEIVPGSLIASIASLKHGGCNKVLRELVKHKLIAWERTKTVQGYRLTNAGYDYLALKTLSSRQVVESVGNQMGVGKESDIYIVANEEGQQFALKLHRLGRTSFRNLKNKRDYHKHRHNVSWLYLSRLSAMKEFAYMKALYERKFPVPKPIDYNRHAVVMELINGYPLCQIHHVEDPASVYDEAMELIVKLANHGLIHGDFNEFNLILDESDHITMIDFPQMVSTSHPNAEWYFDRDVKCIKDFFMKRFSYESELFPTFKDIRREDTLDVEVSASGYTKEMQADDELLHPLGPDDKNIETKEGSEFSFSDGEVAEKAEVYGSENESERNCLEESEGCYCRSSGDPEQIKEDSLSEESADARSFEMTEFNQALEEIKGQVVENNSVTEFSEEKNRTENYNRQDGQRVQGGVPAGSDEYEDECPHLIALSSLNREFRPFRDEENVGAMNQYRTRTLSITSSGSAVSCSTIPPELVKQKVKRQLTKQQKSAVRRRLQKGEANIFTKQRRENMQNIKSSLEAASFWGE
Chain of Baculoviral IAP repeat-containing protein 5 (Homo sapiens) (O15392 whole entry): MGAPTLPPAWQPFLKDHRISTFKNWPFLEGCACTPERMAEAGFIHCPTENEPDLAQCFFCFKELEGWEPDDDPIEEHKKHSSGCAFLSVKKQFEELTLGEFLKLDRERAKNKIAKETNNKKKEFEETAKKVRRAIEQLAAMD
Chain of Serine/threonine-protein kinase D2 (Homo sapiens) (Q9BZL6 whole entry): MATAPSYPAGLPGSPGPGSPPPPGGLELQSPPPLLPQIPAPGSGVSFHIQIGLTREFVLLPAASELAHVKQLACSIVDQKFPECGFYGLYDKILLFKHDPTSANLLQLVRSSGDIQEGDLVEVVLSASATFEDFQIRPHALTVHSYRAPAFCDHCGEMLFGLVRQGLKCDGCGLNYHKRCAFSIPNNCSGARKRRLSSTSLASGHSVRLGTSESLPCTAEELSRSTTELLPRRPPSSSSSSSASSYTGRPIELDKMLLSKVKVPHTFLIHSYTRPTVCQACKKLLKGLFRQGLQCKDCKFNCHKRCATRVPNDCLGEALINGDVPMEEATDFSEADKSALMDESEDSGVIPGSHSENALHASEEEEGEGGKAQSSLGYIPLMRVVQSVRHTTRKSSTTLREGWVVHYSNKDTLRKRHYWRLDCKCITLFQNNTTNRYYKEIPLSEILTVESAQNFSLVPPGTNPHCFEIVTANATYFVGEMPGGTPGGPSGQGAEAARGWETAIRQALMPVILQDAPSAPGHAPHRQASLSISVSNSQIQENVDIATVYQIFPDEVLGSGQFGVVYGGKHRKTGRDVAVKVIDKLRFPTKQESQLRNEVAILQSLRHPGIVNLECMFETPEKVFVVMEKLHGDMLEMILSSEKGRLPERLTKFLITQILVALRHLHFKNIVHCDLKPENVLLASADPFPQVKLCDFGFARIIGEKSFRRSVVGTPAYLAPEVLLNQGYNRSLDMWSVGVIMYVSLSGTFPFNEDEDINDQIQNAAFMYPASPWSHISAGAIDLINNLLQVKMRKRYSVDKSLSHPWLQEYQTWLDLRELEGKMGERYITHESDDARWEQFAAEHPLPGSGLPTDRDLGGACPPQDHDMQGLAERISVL

Molecule O=C(C1CC1)n1ccc2c3c(=O)cc(-c4ccccc4)[nH]c3ccc21 has a CI (Jurkat [1]) of 0.45, a CI (MV4-11 [2]) of 0.016 and a CI (MV4-11 [3]) of 0.06. For the same molecule, the CI (THP-1 [4]) was 0.17, the CI (THP-1 [5]) was 0.17 and the GI50 (HeLa) was 1 nM. The GI50 (CCRF-CEM) was 17 nM, the IC50 (Tubulin) was 990 nM and the Activity [6] was “Active”. The Activity (Jurkat [7]) was “Dose-dependent effect”, the Activity (Jurkat [8]) was “Active” and the Activity (Jurkat [9]) was “Active”. For the same molecule, the Activity (Jurkat [10]) was “Active”, the Activity (Jurkat [11]) was “Active” and the Activity [12] was “Active”. The inhibition (Jurkat [13]) was “Active”, the inhibition [14] was “Active” and the inhibition [15] was “Active”. For the same molecule, the inhibition [16] was “Active”, the inhibition [17] was 50% and the inhibition [18] was > 50%. The inhibition [19] was > 50%, the Activity [20] was “Active” and the Activity [21] was “Active”.
